This is a sample that favours compounds with a hit; in the whole collection about 3.7% have one here.
GPR7 antagonist: blocks human GPR7 receptor signaling | P48145 | GPR7-expressing cells, fluorescence antagonist assay | inhibition, % at 4.4 µM | hit rate 1.1% among 290,000 | AID 1861; in the data active = inhibition above about 16%, passing the limit was not always enough;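 also: cells stimulated with the agonist NPW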
CHO parental Ca: counter-screen: ATP calcium response change in parental CHO cells | parental CHO-K1, ATP-induced calcium, Fluo-8 fluorescence | AID 463079 | hit rate 0.63% among 330,000 | inhibition, % at 5.6 µM;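 active = inhibition above that plate's mean sample inhibition plus 3 SD, cut at about 26% in these data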
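Material: parental CHO cells / Compound: single nominal dose of 5.6 µM per compound / Signal: Fluo-8 fluorescence / Replicates: singlicate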
EP2 antag: EP2 receptor (human) inhibition; inhibition, % at 25 µM; C6 glioma cells expressing human EP2, cAMP TR-FRET; cells stimulated with saturating PGE2; hit rate 0.52% among 260,000;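 active = percent inhibition above 40 after rounding to a whole number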;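 also: rat C6 glioma host cells with rolipram phosphodiesterase inhibitor present; the protocol text gives 20 µM as final concentration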
EP2 mod: modulators of human EP2 prostaglandin E2 receptor; P43116; EP2-expressing cells, cAMP HTRF FRET, PGE2 co-stimulation; induction, % at 25 µM; hit rate 0.83% among 260,000; AID 940;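 active = compounds whose cAMP rise, as percent of the full-agonist control response, exceeds 60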;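 also: rat C6 glioma line stably carrying human EP2 under a CMV promoter; the protocol text gives 20 µM as final concentration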
OX1R antag-1: human HCRTR1 antagonism; hit rate 0.43% among 330,000; CHO/OX1R cells, Fluo-8 calcium fluorescence, orexin A; O43613; inhibition, % at 5 µM;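 active = inhibition above its plate's threshold, mean inhibition of all tested compounds on the plate plus 3 SD, cut at about 37% in these data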
Target sequence (O43613 whole entry, looked up): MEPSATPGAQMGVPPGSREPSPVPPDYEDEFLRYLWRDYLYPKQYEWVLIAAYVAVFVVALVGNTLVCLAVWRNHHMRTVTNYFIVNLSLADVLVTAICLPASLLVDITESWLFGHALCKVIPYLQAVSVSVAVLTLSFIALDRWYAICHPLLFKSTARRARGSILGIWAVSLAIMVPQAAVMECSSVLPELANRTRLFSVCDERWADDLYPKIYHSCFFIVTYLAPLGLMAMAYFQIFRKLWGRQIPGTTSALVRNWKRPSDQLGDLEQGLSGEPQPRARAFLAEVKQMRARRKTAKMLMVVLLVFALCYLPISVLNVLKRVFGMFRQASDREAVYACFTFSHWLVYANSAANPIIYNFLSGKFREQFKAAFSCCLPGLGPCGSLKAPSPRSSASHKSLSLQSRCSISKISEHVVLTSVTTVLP
OX1R antag-2: OX1R (human) antagonism; OX1R-expressing cells, FRET antagonist read-out; inhibition, % at 6.6 µM; hit rate 1.8% among 330,000; AID 485270; in the data active = inhibition mostly above about 38%, no sharp cut-off; inactive = mostly below about 40%
EP2 cAMP induct: EP2 receptor cAMP induction, counter-screens negative; shares compounds with EP2 mod; C6 glioma EP2 cells, cAMP HTRF induction; plus low (about EC15) PGE2 agonist; calls only at 20 µM (by protocol); hit rate 47% among 1,300; AID 1080;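 active = cAMP induction above 50% in the main assay while under 30% in all four parallel counter assays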;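 also: rat C6 glioma cells stably expressing human EP2 receptor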
Numbers stand for hits; 0 = inactive; - = not tested or not shown; + = active, no number.

SMILES	GPR7 antagonist	CHO parental Ca	EP2 antag	EP2 mod	OX1R antag-1	OX1R antag-2	EP2 cAMP induct
C=CCOc1ccc2c(c1)C(=NO)c1cc(OCC=C)ccc1-2	0	0	0	83	0	0	+
COc1ccc(-c2noc(-c3ccccc3C(=O)Nc3cccnc3)n2)cc1	14	0	0	0	0	0	+
c1ccc(CCc2nc(-c3cccnc3)no2)cc1	0	0	0	0	0	0	-
COC(=O)c1cn(Cc2cccc(C)c2)nn1	0	0	0	0	0	0	-
O=C(COC(=O)/C=C/c1cccc(C(F)(F)F)c1)NCc1cccs1	-	36	-	-	0	0	-
C#CCSc1nc(Cc2ccc(Cl)cc2)nc2ccccc12	0	0	0	67	0	0	+
CC(C)Oc1nc(-c2ccccc2O)nc2ccccc12	0	0	0	79.9	0	0	+
Cc1ccc(-c2nc3ccccc3[nH]2)cc1NC(=O)c1ccco1	0	0	0	0	0	0	-
C=CCN1C(=O)N(/C=C/C)c2cccc3cccc1c23	0	0	0	68	0	0	+
Clc1ccc2nc(-c3ccccn3)c(Nc3ccc4c(c3)OCO4)n2c1	0	0	0	0	0	0	-
CCn1c(COc2ccc(Cl)cc2)nnc1SCC(=O)Nc1ccc2c(c1)OCO2	0	0	0	65	0	0	0
Cc1cc2c(cc1S(=O)(=O)N(C)Cc1ccccc1)n(C)c(=O)c(=O)n2C	0	0	-	-	0	0	-
S=C(Nc1ccc2nsnc2c1)NC1CCCCC1	0	0	0	0	0	0	-
Cc1c(Cl)cccc1NC(=O)Nc1cccnc1	0	0	-	-	0	0	-
Fc1ccc(C2CCN(Cc3ccncc3)CC2)cc1	-	-	0	0	-	-	-
CCC(=O)Nc1sc2c(c1C(=O)OC)CCC2	-	-	0	0	-	-	-
Cc1c(NC(=S)NC(=O)c2ccc(-c3ccc(Cl)cc3)o2)cccc1C(=O)O	0	0	0	99	0	0	+
CCCNC1CCS(=O)(=O)C1 (stereo unspecified)	0	0	0	0	0	0	-
Cc1cnn(-c2nc(-c3ccccc3)cc(-c3ccccc3)n2)c1	0	-	0	67	-	-	+
OC(Cc1ccccc1)(Cc1ccccc1)c1ccccc1	-	-	0	0	-	-	0
CCOC(=O)c1sc(NC(=O)C(CC)OC(=O)C(CC(C)C)NC(=O)c2ccccc2)nc1C (stereo unspecified)	0	0	0	67.4	0	0	0
O=C(COc1cccc2ccccc12)N1c2ccccc2CCc2ccccc21	0	0	0	66	0	0	+
CCOC(=O)C1=C(C)N(C)C(C)=C(C(=O)OCC)C1c1ccsc1	0	0	0	72	0	0	+
OC(COc1ccc2ccccc2c1Br)Cn1ccnc1 (stereo unspecified)	0	0	0	0	0	0	-
Cc1ccc(CSc2nc3ccccc3cc2C=O)cc1	0	0	0	71	0	0	0
SMILES	GPR7 antagonist	CHO parental Ca	EP2 antag	EP2 mod	OX1R antag-1	OX1R antag-2	EP2 cAMP induct
Cc1cc(C)cc(NC(=O)C2CCCN2S(=O)(=O)c2ccc3c(c2)C(C)(C)C(=O)N3C)c1 (stereo unspecified)	0	0	-	-	0	0	-
CNC(=O)COC(=O)c1ccccc1NC(=O)c1ccco1	0	0	0	0	0	0	-
COc1ccc(S(=O)(=O)N(Cc2cccs2)C2CCCC2)cc1	0	44	0	81	54	0	+
Cc1ccccc1NC(=O)/C(=C/c1ccccc1)c1ccccc1	0	0	0	67	0	0	+
O=C(O)CSc1ccc2ccccc2n1	0	0	0	66.7	0	0	0
C/C=C(/C)C(=O)O[C@@H]1[C@H](OC(C)=O)[C@@]2(CO)C(CC1(C)C)C1=CCC3[C@@]4(C)CC[C@H](O[C@@H]5O[C@H](C(=O)O)[C@@H](O[C@@H]6O[C@H](CO)[C@@H](O)[C@H](O)[C@H]6O)[C@H](O)[C@H]5O[C@@H]5O[C@H](CO)[C@@H](O)[C@H](O)[C@H]5O)[C@](C)(CO)C4CC[C@@]3(C)[C@]1(C)C[C@H]2O (stereo partly specified)	-	-	0	0	-	-	-
Cc1sc(NC(=O)c2cccs2)c(C(=O)OC(C)C)c1C	0	0	0	78	0	0	+
COc1cc(/C=C/c2ccc3c([N+](=O)[O-])cccc3n2)ccc1OCC(=O)O	0	0	0	0	0	0	-
CN(C)CCCNC(=O)c1ccccn1	0	0	0	0	0	0	-
Cc1cc(C)nc(SCC(=O)N/N=C/c2cccc([N+](=O)[O-])c2)n1	0	0	0	0	0	0	-
COCCN=C1N[C@@H](c2ccccc2)C(C(=O)OC)=C(C)N1Cc1ccccc1	0	0	-	-	0	0	-
COc1cccc(C(=O)Nc2ccccc2)c1	0	0	0	0	0	0	-
CC1=NN(C(N)=S)C(=O)C1N=Nc1ccccc1O (stereo unspecified)	0	0	-	-	0	0	-
COc1ccc(Cn2c(-c3ccccc3)nc3c(c(=O)c4ccccc4n3C)c2=O)cc1	0	0	0	0	0	0	-
CC(OC(=O)c1oc2ccccc2c1COc1ccccc1)C(=O)NC(N)=O (stereo unspecified)	0	0	0	70	0	0	0
CCOP(=O)(OCC)c1nc(-c2cccc3ccccc23)oc1N1CCCCC1	0	0	0	69	0	0	+
COc1ccc(NC(=O)CSc2ccc(-c3cccs3)nn2)c(OC)c1	0	0	0	0	0	0	-
CCCCOc1ncnc2c1[nH]c1ccc(OC)cc12	0	0	0	0	0	0	-
CCOCC(=O)Nc1cc(C(F)(F)F)ccc1Oc1cccc(Br)c1	0	0	0	65	0	0	+
COc1ccc2sc(-c3ccccc3OC)c(C#Cc3cncn3C)c2c1	-	0	-	-	0	0	-
CCc1c(C)sc(NC(=O)c2cccs2)c1C(=O)OC(C)C	0	0	0	0	0	0	-
CSc1ccc(S(=O)(=O)NCC(=O)OCC(=O)NCc2ccco2)cc1[N+](=O)[O-]	-	0	-	-	0	0	-
CSc1ncc2c(n1)-c1cc(C)ccc1SC2	0	0	0	78	0	0	+
CC(=O)Nc1ccc(N/C(N)=N/c2nc(C)cc(C)n2)cc1	0	0	0	0	0	0	-
COc1ccc(NC(=O)CSc2nnc3c(n2)[nH]c2ccc(OC)cc23)cc1	-	-	0	0	-	-	-
SMILES	GPR7 antagonist	CHO parental Ca	EP2 antag	EP2 mod	OX1R antag-1	OX1R antag-2	EP2 cAMP induct
O=C(NCCOc1ccccc1Cl)c1cc(F)c(F)cc1Cl	0	0	0	0	0	0	-
CCCc1ccc(-c2ccc(/C=C/C(=O)O)cc2)nc1	0	0	0	0	0	0	-
Cc1cc(O)c(C=O)c2c1C(=O)Oc1c(C)c(O)c3c(c1O2)C(O)OC3=O (stereo unspecified)	-	-	0	0	-	-	0
Cc1cc(C)n(-c2nc(C(=O)O)cs2)n1	0	0	0	0	0	0	-
O=C(CSc1ncnc2c1oc1ccccc12)Nc1ccccc1C(F)(F)F	0	0	0	79	0	0	0
Nc1ccccc1CCCC(=O)O	-	-	0	107	-	-	0

Screens (PubChem BioAssay)
